Only some compounds are listed: those with a hit (about 2.3% of all), similar ones and a draw of the others.
PAFAH1B2 FP inh – PAFAH1B2 enzyme inhibitors, primary screen, biochemical, fluorescence polarization, human. 340,000 compounds, 1.2% hits. inhibition, % at 3.39 µM. Platelet-activating factor acetylhydrolase IB subunit alpha2 (Homo sapiens), P68402. recombinant PAFAH1B2, FP-rhodamine activity probe;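 active = inhibition above the mean of all tested compounds plus 3 SD, cut at about 24% in these data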;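 note: 0% = enzyme with DMSO and 100% = wells lacking PAFAH1B2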
Target sequence (P68402 whole entry, looked up): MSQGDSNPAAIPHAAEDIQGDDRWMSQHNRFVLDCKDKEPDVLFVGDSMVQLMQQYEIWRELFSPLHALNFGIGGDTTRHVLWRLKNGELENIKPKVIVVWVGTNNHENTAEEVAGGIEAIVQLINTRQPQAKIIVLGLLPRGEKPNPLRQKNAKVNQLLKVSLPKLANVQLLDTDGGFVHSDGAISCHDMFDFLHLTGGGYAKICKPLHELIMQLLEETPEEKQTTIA
Apaf-1 inh – inhibitors of human Apaf-1 apoptosome, primary screen, biochemical, DEVD-Rh110 fluorescence, uHTS | inhibition, % at 20 µM | Apoptotic protease-activating factor 1 (Homo sapiens), O14727 | reconstituted apoptosome caspase-3 activity | 330,000 compounds, 0.71% hits; active = inhibition of at least 40% at 20 µM;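 note: plate controls were DMSO wells for no effect and DEVD-CHO caspase inhibitor wells for full effect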
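Material: reconstituted apoptosome with Apaf-1, cytochrome c, caspase-9, procaspase-3, dATP. Technique: Rh110 fluorescence intensity. Buffer or medium: pH 7.5 Hepes buffer with CHAPS, BSA, DTT. Times: 30 min plus 50 min, RT.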
PAFAH2 inh – PAFAH2 enzyme inhibitors, primary screen, biochemical, fluorescence polarization, human; Platelet-activating factor acetylhydrolase 2, cytoplasmic (Homo sapiens), Q99487; recombinant PAFAH2, FP-rhodamine activity probe; inhibition, % at 3.39 µM; 340,000 compounds, 0.99% hits;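 active = inhibition above the mean over all tested compounds plus 3 SD, cut at about 30% in these data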;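 note: inhibitors block probe labeling of enzyme so polarization drops; 0% = enzyme with DMSO and 100% = wells lacking PAFAH2 protein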
PAFAH1B3 FP inh – PAFAH1B3 enzyme inhibitors, primary screen, biochemical, fluorescence polarization, human; Platelet-activating factor acetylhydrolase IB subunit alpha1 (Homo sapiens), Q15102; recombinant PAFAH1B3, FP-rhodamine probe; inhibition, % at 3.39 µM; 340,000 compounds, 0.28% hits;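 active = inhibition above the screen-wide average of all tested compounds plus 3 SD, cut at about 25% in these data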;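 note: 0% = enzyme with DMSO only and 100% = wells lacking PAFAH1B3 protein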
Target sequence (Q15102 whole entry, looked up): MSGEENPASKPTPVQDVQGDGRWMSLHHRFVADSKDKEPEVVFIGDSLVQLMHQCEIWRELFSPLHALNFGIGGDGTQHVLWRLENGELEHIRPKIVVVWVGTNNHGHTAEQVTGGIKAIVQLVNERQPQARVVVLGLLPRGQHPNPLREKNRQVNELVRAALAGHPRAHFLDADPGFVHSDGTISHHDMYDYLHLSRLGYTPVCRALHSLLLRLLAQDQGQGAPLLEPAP
TDP2 absorb – human TDP2 enzyme inhibitors, primary screen, biochemical, epi absorbance, recombinant enzyme. Tyrosyl-DNA phosphodiesterase 2 (Homo sapiens), O95551. 370,000 compounds, 0.34% hits. inhibition, % at 12.8 µM. T5PNP hydrolysis, p-nitrophenol absorbance 415 nm;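 active = inhibition above the mean of all tested compounds plus 3 SD, set per campaign, cut at about 25% in these data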;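 note: 0% = DMSO with enzyme and 100% = buffer with substrate but no TDP2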
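Incubation: 2 h at 37 °C; Test system: recombinant human TDP2; Quantity: enzyme 120 nM; Read-out basis: percent inhibition; Medium: 50 mM Tris-HCl pH 7.5 with Mg2+, KCl, DTT, BSA; Repeats: single replicate; Compound: 12.8 µM single point, 1% DMSO; Signal: epi absorbance; Reagent: 5 mM T5PNP chromogenic substrate; Benchmarks: no-enzyme high, DMSO-plus-enzyme low.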
Apaf-1 inh conf2 – Apaf-1 inhibitors, single-dose retest, confirmation, biochemical, fluorescence, DEVD-Rh110, 20 µM. 1,800 compounds, 25% hits. inhibition, % at 20 µM. AID 504614, 2011. shares compounds with Apaf-1 inh. reconstituted apoptosome, caspase-3 DEVD-Rh110 fluorescence;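 active = mean inhibition of at least 40% at 20 µM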;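 note: plate controls were DMSO wells for no effect and DEVD-CHO caspase inhibitor control wells for full effect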
Rh110 quench – Rh110 fluorescence interference by putative Apaf-1 inhibitors, confirmation, artefact control for Apaf-1 inhibitor project, biochemical, 20 µM | shares compounds with Apaf-1 inh | quenched caspase reaction | activation (fluorescence interference), % at 20 µM | 1,800 tested, under 10 active;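 active = signal rise of 40% or more at 20 µM, treated as a fluorescence artifact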
Fluor interf inh – fluorescence interference of Apaf-1 inhibitor hits, dose response, artefact control for Apaf-1 inhibitor project; shares compounds with Apaf-1 inh; fluorescence interference counterscreen, Apaf-1 assay format; IC50, µM; 460 tested, under 10 active; AID 588538, 2011; call rule not given here
Starred values were filed as active, the others as inactive; . = no result shown.

SMILES	PAFAH1B2 FP inh	Apaf-1 inh	PAFAH2 inh	PAFAH1B3 FP inh	TDP2 absorb	Apaf-1 inh conf2	Rh110 quench	Fluor interf inh
CC1CCC(NC(=O)c2cccc(S(=O)(=O)N3CCOCC3)c2)CC1 (stereo unspecified)	.	.	.	.	-1	.	.	.
CC(=O)OCCCNc1cc(SCc2ccco2)c2nonc2c1[N+](=O)[O-]	-1	74*	13	3	21	0	-2	.
CC(C)(C)NC(=O)NC(=O)COC(=O)c1ccc(OC(F)(F)F)cc1	-3	8	18	5	-1	.	.	.
C#CCOCCOCCOCCNc1nc(N2CCOCC2)nc(N2CCN(C(=O)[C@H](CCCCN)n3cc([C@@H](N)C(C)CC)nn3)CC2)n1 (stereo partly specified)	1	2	10	7	3	.	.	.
CCN1/C(=C/c2ccc3cc(C)ccc3[n+]2CC)Sc2cc(C)c(C)cc21	-84	64*	-14	-3	-4	60*	-19	>100
Cc1noc(/C=C/c2cccs2)c1S(=O)(=O)N1CCC(C(=O)NCCCN2CCC(C)CC2)CC1	7	40*	3	2	-8	16	7	.
OCCOCCN1CCN(C2=Nc3ccccc3Sc3ccccc32)CC1	3	-2	-4	-4	4	.	.	.
Cc1nn(CCc2nn[nH]n2)c2nc(-c3ccc(C4CCCCC4)cc3)cc(C(F)(F)F)c12	0	60*	17	-7	3	32	13	.
COc1cccc(-c2sc3ccc(OC)cc3c2-c2ccc(OCCN(C)C)cc2)c1	7	75*	0	2	-6	23	20	.
COc1nc(N/N=C/c2ccc(-c3ccccc3[N+](=O)[O-])o2)nc(N2CCOCC2)n1	0	54*	2	7	9	26	7	.
COc1cccc(Nc2nc3ccccc3nc2NS(=O)(=O)c2ccc(NC(C)=O)cc2)c1	27*	-3	14	21	.	.	.	.
Cc1ccc(S(=O)(=O)Nc2ccc(Cl)cc2C(=O)c2ccccc2)cc1	27*	24	6	6	-2	.	.	.
COc1cc2sc3cc(NCC[C@@H]4CCCN4C)ccc3c(=O)c2cc1OC	-3	55*	-5	-2	2	23	14	.
CCCCOc1ccc(C)cc1CN(CCO)CCO	-3	-9	-2	-3	-8	.	.	.
Cc1ccc(S(=O)(=O)N2CCCC(C(=O)NCCC3=CCCCC3)C2)cc1 (stereo unspecified)	15	-7	-2	4	4	.	.	.
COC1=C(Nc2ccccc2)C(=O)c2ccccc2C1=O	5	61*	5	7	21	26	9	.
CCOc1ccc(C(=O)Nc2sc3c(c2C(=O)OC)CC(C)(C)NC3(C)C)cc1	0	41*	-3	1	0	9	12	.
CCc1sc(C(=O)Nc2ncccc2C)cc1C	3	2	6	6	-10	.	.	.
COC(=O)CNC(=O)COC(=O)/C=C/c1cccs1	2	0	15	-3	10	.	.	.
CCOC(=O)c1c(C)[nH]c(C(=O)OCc2ccccc2)c1C	1	29	-8	5	-3	.	.	.
CC(C(=O)NC(=O)NC1CCCCC1)N(C)CC(=O)Nc1ccc(F)c(F)c1F (stereo unspecified)	5	46*	9	7	-1	13	7	.
CCc1c(-c2ccccc2Br)ncn1CCc1ccccc1OC	.	.	.	.	8	.	.	.

From PubChem
